Laboratory results from ChEMBL document CHEMBL1133105, “Antimalarial, antitrypanosomal, and antileishmanial activities and cytotoxicity of bis(9-amino-6-chloro-2-methoxyacridines): influence of the linker” (J Med Chem, 2000).
pIC50: −log10 of the molar value.

Columns and labels:
Leishmania infantum [1] = assay: In Vitro evaluation for the percentage of activity towards Leishmania infantum at 3.13 uM Concentration; Toxic upon mouse primary peritoneal macrophages; type: functional, organism-based
In short: (§1)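 Starch-stimulated mouse peritoneal macrophages, 30 000/well, infected after 24 h with spleen-derived L. infantum amastigotes (10:1) together with 2-fold drug dilutions (12.5–1.56 µM). Incubated 7 days at 37 °C, 5% CO2. Wright-stained slides scored microscopically as % reduction of total parasite load or of infected macrophages. Uninfected treated cultures judged microscopically for macrophage toxicity.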

Leishmania infantum [2] = assay: Percentage of activity against Leishmania infantum at 6.25 uM; Toxic upon mouse primary peritoneal macrophages; type: functional, organism-based; in short: as §1
Leishmania infantum [3] = assay: In Vitro evaluation for the percentage of activity towards Leishmania infantum at 1.56 uM Concentration; Toxic upon mouse primary peritoneal macrophages; type: functional, organism-based; in short: as §1
Leishmania infantum [4] = assay: Percentage of activity against Leishmania infantum at 12.5 uM Concentration; Toxic upon mouse primary peritoneal macrophages; type: functional, organism-based; in short: as §1
MRC5 [5] = assay: Cytotoxicity on MRC-5 cells at 12.5 uM; type: functional; details: Homo sapiens
In short: (§2)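 MRC-5 human diploid embryonic lung cells seeded at 5 000/well, washed after 24 h, then given 2-fold drug dilutions (25, 12.5, 6.25, 3.13 µM) in RPMI + 5% FCS, final DMSO below 0.5%. Incubated 7 days at 37 °C, 5% CO2. MTT colorimetric read-out, scored as % reduction of absorbance at 540 nm versus untreated controls.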

MRC5 [6] = assay: Cytotoxicity on MRC-5 cells at 25 uM; type: functional; details: Homo sapiens; in short: as §2
MRC5 [7] = assay: Cytotoxicity on MRC-5 cells at 3.13 uM; type: functional; details: Homo sapiens; in short: as §2
MRC5 [8] = assay: Cytotoxicity on MRC-5 cells at 6.25 uM; type: functional; details: Homo sapiens; in short: as §2
Plasmodium falciparum = assay: In vitro sensitivity for Plasmodium falciparum FcB1R; type: functional, organism-based
In short: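 Asynchronous P. falciparum cultures in human erythrocytes (0.5% parasitemia, 1% haematocrit) exposed to serially diluted drug for 24 h at 37 °C. [3H]hypoxanthine (0.5 µCi/well) then added for a further 24 h. Uptake compared with drug-free controls on the same plate. IC50 taken from the concentration–response curve, averaged over independent experiments. DMSO ≤0.1%.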

Trypanosoma cruzi [9] = assay: Percentage of activity against Trypanosoma cruzi at 1.56 uM; type: functional
In short: (§3)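 Mouse peritoneal macrophages, 30 000/well, infected after 24 h with about 100 000 T. cruzi trypomastigotes per well plus 2-fold drug dilutions (12.5–1.56 µM). Incubated 4 days at 37 °C, 5% CO2. Methanol-fixed, Giemsa-stained and scored microscopically as % reduction of total parasite load (free trypomastigotes plus intracellular amastigotes) versus untreated controls.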

Trypanosoma cruzi [10] = assay: Percentage of activity against Trypanosoma cruzi at 12.5 uM; Toxic upon mouse primary peritoneal macrophages; type: functional, organism-based; in short: as §3
Trypanosoma cruzi [11] = assay: In Vitro evaluation for the percentage of activity towards Trypanosoma cruzi at 3.13 uM Concentration; Toxic upon mouse primary peritoneal macrophages; type: functional, organism-based; in short: as §3
Trypanosoma cruzi [12] = assay: In Vitro evaluation for the percentage of activity towards Trypanosoma cruzi at 6.25 uM Concentration; Toxic upon mouse primary peritoneal macrophages; type: functional, organism-based; in short: as §3
Trypanosoma brucei [13] = assay: Percentage of activity against Trypanosoma brucei at 6.25 uM; type: functional
In short: (§4)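 Bloodstream-form T. brucei in HMI-9 medium, 10 000 parasites/well, exposed to 12.5, 6.25, 3.13 and 1.56 µM drug for 4 days. Read-out is % inhibition of parasite multiplication. Macrophage toxicity judged on mouse primary peritoneal macrophages.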

Trypanosoma brucei [14] = assay: Percentage of activity against Trypanosoma brucei at 1.56 uM; type: functional; in short: as §4
Trypanosoma brucei [15] = assay: Percentage of activity against Trypanosoma brucei at 3.13 uM; type: functional; in short: as §4
Leishmania infantum [16] = assay: Percentage of activity against Leishmania infantum at 1.56 uM; type: functional; in short: as §1
Trypanosoma brucei [17] = assay: Percentage of activity against Trypanosoma brucei at 12.5 uM; type: functional; in short: as §4
Leishmania infantum [18] = assay: Percentage of activity against Leishmania infantum 6.25 uM; type: functional; in short: as §1
Leishmania infantum [19] = assay: In Vitro evaluation for the percentage of activity towards Leishmania infantum at 12.5 uM Concentration; type: functional; in short: as §1
Leishmania infantum [20] = assay: Percentage of activity against Leishmania infantum at 3.13 uM; type: functional; in short: as §1
Trypanosoma cruzi [21] = assay: Percentage of activity against Trypanosoma cruzi at 12.5 uM; type: functional; in short: as §3
Trypanosoma cruzi [22] = assay: Percentage of activity against Trypanosoma cruzi at 3.13 uM; type: functional; in short: as §3
Trypanosoma cruzi [23] = assay: Percentage of activity against Trypanosoma cruzi at 6.25 uM Concentration; type: functional; in short: as §3

SMILES	Cytotoxicity (Leishmania infantum [1])	Cytotoxicity (Leishmania infantum [2])	Cytotoxicity (Leishmania infantum [4])	cytotoxicity at 12.5 µM (MRC5 [5]) [%]	cytotoxicity at 25 µM (MRC5 [6]) [%]	cytotoxicity at 3.13 µM (MRC5 [7]) [%]	cytotoxicity at 6.25 µM (MRC5 [8]) [%]	pIC50 (Plasmodium falciparum)	Parasite load reduction (Trypanosoma cruzi [9]) [%]	Inhibition of parasite multiplication (Trypanosoma brucei [13]) [%]	Percent inhibition of parasite multiplication (Trypanosoma brucei [14]) [%]	Parasite growth inhibition (Trypanosoma brucei [15]) [%]	Antileishmanial activity (% reduction of parasite load) (Leishmania infantum [16]) [%]	Inhibition of parasite multiplication (Trypanosoma brucei [17]) [%]	Antileishmanial activity (% reduction of parasite load) (Leishmania infantum [18]) [%]	Percent inhibition of Leishmania infantum (Leishmania infantum [19]) [%]	Percent antileishmanial activity (reduction of parasite load) (Leishmania infantum [20]) [%]	T. cruzi parasite load reduction (Trypanosoma cruzi [21]) [%]	Reduction of T. cruzi parasite load (Trypanosoma cruzi [22]) [%]	Reduction of T. cruzi parasite load (Trypanosoma cruzi [23]) [%]	other results
COc1ccc2nc3cc(Cl)ccc3c(NCCCN(CCCNc3c4ccc(Cl)cc4nc4ccc(OC)cc34)C(=O)CCN3CCN(C)CC3)c2c1	Toxic	Toxic	Toxic	74	80	40	57	7.21	0	100	100	100	–	–	–	–	–	–	–	–	Cytotoxicity (Leishmania infantum [3]): Toxic; Cytotoxicity (Trypanosoma cruzi [10]): Toxic; Cytotoxicity (Trypanosoma cruzi [11]): Toxic; Cytotoxicity (Trypanosoma cruzi [12]): Toxic
COc1ccc2nc3cc(Cl)ccc3c(NCCCN(CCCNc3c4ccc(Cl)cc4nc4ccc(OC)cc34)C(=O)CCN3CCCCC3)c2c1	Toxic	Toxic	Toxic	71	78	42	57	7.17	40	100	100	100	–	–	–	–	–	–	–	–	Cytotoxicity (Leishmania infantum [3]): Toxic; Cytotoxicity (Trypanosoma cruzi [10]): Toxic; Cytotoxicity (Trypanosoma cruzi [11]): Toxic; Cytotoxicity (Trypanosoma cruzi [12]): Toxic
COc1ccc2nc3cc(Cl)ccc3c(NCCCNCCCNc3c4ccc(Cl)cc4nc4ccc(OC)cc34)c2c1	Toxic	Toxic	Toxic	100	100	100	100	7.26	60	100	100	100	40	100	–	–	–	–	–	–	Cytotoxicity (Trypanosoma cruzi [10]): Toxic; Cytotoxicity (Trypanosoma cruzi [11]): Toxic; Cytotoxicity (Trypanosoma cruzi [12]): Toxic
COc1ccc2nc3cc(Cl)ccc3c(NCCCN(CCCNc3c4ccc(Cl)cc4nc4ccc(OC)cc34)C(=O)CCC(=O)O)c2c1	–	–	–	0	0	0	0	6.57	0	95	60	80	0	100	0	0	0	0	0	0	–
COc1ccc2nc3cc(Cl)ccc3c(NCCCN(CCCNc3c4ccc(Cl)cc4nc4ccc(OC)cc34)C(=O)C(CCCCN)NC(=O)OC(C)(C)C)c2c1 (stereo not drawn)	–	–	–	100	100	0	40	< 6.30	0	100	100	100	0	100	0	40	0	99	40	90	–
COc1ccc2nc3cc(Cl)ccc3c(NCCCN(CCCNc3c4ccc(Cl)cc4nc4ccc(OC)cc34)C(=O)CCN3CCOCC3)c2c1	Toxic	Toxic	Toxic	100	100	80	100	7.59	40	100	100	100	–	100	–	–	–	–	60	–	Cytotoxicity (Leishmania infantum [3]): Toxic; Cytotoxicity (Trypanosoma cruzi [10]): Toxic; Cytotoxicity (Trypanosoma cruzi [12]): Toxic
COc1ccc2nc3cc(Cl)ccc3c(NCCCN(CCCNc3c4ccc(Cl)cc4nc4ccc(OC)cc34)C(=O)C(C)N)c2c1 (stereo not drawn)	–	–	–	100	100	20	40	< 6.30	0	100	100	100	0	100	0	0	0	0	0	0	–
COc1ccc2nc3cc(Cl)ccc3c(NCCN(CCNc3c4ccc(Cl)cc4nc4ccc(OC)cc34)C(=O)C(C)NC(=O)OC(C)(C)C)c2c1 (stereo not drawn)	–	–	–	0	100	0	0	6.96	0	100	99	100	0	100	60	90	20	60	0	40	–
COc1ccc2nc3cc(Cl)ccc3c(NCCCCCCNc3c4ccc(Cl)cc4nc4ccc(OC)cc34)c2c1	–	–	–	90	100	20	80	7.80	0	100	90	99	0	100	0	40	0	70	0	40	–
COc1ccc2nc3cc(Cl)ccc3c(NCCCCN(CCCNc3c4ccc(Cl)cc4nc4ccc(OC)cc34)C(=O)C(C)NC(=O)OC(C)(C)C)c2c1 (stereo not drawn)	–	–	–	100	100	0	0	6.48	0	100	100	100	0	100	40	70	20	90	20	70	–
